# Assay results: ChEMBL document CHEMBL1140506, “Molecular design of histone deacetylase inhibitors by aromatic ring shifting in chlamydocin framework” (Bioorg Med Chem, 2007)
# pIC50: −log10 of the molar value. Non-standard residues stand in square brackets, D forms with d. Residues, ends and D or L forms follow the SMILES beside them. Ahp(7-SS(2-pyridyl)) = N[C@@H](CCCCCSSc1ccccn1)C(=O)O; Aib = CC(C)(N)C(=O)O
# What was measured:
# [1] = organism: Homo sapiens; assay: Selectivity for human HDAC4 over human HDAC1
# Procedure, shortened: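 Selectivity calculated from IC50 values against FLAG-tagged human HDAC4 and HDAC1, each transiently expressed in 293T cells, anti-FLAG immunopurified and FLAG-peptide eluted. Ac-KGLGK(Ac)-MCA substrate, pH 8.0 Tris buffer with 0.1 mM DTT, 37 °C 30 min. Trypsin development, then AMC fluorescence read.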
# [2] = Induction of wild-type p21 promoter activation in mink Mv1Lu cells after 18 hrs by luciferase assay relative to basal level; assay type: functional, Neovison vison
# Procedure, shortened: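 Stable Mv1Lu clone (MFLL-9) carrying p21 promoter (2.4 kb genomic fragment)–luciferase reporter, G418-selected. Cells (1 × 10^5) plated 6 h, then exposed 18 h to various drug concentrations. Luciferase activity of lysates measured by luminometer, normalized to lysate protein; concentration giving 10-fold induction over basal level reported as EC1000.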
# [3] = target: T1, Protein deacetylase HDAC6 (Mus musculus, UniProt Q9Z2V5); assay: Inhibition of mouse HDAC6 expressed in 293T cells; assay type: cell-based
# T1 sequence (Q9Z2V5 whole entry): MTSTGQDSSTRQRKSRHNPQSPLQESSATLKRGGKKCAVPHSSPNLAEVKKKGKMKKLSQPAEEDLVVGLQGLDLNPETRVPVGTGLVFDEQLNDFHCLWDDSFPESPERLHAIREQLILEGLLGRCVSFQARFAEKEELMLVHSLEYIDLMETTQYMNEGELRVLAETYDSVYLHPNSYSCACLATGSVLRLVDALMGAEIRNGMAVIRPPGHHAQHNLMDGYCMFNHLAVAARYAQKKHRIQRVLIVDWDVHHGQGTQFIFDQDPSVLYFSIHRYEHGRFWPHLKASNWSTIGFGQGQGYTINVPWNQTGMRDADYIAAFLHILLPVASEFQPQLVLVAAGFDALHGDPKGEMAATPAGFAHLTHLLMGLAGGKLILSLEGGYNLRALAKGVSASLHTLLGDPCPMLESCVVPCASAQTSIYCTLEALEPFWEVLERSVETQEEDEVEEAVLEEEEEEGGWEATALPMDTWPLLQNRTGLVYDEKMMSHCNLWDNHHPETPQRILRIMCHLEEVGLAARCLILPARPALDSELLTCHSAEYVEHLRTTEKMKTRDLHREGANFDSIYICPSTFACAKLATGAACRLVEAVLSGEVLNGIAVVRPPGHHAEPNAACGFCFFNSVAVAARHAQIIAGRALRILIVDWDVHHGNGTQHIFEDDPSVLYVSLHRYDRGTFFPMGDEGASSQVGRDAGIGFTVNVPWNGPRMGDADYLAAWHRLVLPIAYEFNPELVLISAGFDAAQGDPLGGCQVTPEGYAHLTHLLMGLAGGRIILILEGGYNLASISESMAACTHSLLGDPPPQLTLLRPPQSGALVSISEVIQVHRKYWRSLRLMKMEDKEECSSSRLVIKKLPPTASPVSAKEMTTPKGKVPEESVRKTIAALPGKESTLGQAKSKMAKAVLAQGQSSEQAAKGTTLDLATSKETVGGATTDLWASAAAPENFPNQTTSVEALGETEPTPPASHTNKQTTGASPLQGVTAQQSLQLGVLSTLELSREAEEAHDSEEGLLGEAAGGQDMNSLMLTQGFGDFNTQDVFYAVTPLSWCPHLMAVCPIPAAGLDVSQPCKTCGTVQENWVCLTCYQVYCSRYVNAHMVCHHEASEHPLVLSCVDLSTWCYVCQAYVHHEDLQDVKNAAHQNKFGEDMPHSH
# [4] = target: Histone deacetylase 4 (Homo sapiens, UniProt P56524); assay: Inhibition of human HDAC4 expressed in 293T cells; assay type: cell-based
# [5] = target: Histone deacetylase 1 (Homo sapiens, UniProt Q13547); assay: Inhibition of human HDAC1 expressed in 293T cells; assay type: cell-based
# Sequence of Histone deacetylase 1 (Q13547 whole entry): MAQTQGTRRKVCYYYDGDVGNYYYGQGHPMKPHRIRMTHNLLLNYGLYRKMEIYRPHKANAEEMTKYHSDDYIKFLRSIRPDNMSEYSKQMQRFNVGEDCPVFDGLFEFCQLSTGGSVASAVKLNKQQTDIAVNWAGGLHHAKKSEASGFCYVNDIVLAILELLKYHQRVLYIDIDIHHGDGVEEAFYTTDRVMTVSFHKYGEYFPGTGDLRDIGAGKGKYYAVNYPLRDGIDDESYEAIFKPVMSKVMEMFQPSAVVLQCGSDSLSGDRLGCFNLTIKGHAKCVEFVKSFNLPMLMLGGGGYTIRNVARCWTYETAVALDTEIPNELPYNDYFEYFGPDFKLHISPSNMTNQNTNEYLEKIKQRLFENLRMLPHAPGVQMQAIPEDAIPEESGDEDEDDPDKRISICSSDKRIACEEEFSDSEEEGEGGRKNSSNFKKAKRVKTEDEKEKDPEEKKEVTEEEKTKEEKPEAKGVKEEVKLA
# Sequence of Histone deacetylase 4 (P56524 whole entry): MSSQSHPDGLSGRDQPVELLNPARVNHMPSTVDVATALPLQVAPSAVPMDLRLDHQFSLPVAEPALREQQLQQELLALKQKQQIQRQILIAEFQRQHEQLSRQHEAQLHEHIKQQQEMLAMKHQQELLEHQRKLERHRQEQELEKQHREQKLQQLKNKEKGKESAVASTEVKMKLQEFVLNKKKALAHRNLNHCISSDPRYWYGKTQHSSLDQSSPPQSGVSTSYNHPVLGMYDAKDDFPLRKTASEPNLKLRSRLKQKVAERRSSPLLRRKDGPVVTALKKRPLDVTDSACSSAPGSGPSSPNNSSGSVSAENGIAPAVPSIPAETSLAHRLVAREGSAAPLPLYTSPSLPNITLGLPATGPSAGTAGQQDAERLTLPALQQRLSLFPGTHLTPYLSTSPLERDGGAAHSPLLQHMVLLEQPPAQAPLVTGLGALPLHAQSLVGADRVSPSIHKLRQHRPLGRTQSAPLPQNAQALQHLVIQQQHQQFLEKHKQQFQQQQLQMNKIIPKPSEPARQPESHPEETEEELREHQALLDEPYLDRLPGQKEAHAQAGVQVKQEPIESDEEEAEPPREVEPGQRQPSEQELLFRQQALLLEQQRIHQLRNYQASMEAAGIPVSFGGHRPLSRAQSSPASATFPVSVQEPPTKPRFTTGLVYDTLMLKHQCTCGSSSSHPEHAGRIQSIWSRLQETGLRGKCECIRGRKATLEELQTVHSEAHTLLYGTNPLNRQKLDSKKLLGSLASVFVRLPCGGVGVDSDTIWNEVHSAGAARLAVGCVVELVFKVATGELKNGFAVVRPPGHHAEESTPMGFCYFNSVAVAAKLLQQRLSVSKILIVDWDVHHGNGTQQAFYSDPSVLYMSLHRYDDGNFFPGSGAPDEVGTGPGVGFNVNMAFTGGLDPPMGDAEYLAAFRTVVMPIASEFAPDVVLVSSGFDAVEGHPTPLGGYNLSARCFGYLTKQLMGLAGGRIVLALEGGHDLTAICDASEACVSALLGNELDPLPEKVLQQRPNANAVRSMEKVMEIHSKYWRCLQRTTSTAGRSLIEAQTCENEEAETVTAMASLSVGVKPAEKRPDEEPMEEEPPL
SMILES,Ratio IC50 [1],EC1000 [2],pIC50 [3],pIC50 [4],pIC50 [5]
C[C@H]1CN2Cc3ccccc3C[C@@H]2C(=O)N[C@@H](CCCCCSSc2ccccn2)C(=O)NC(C)(C)C(=O)N1,1.1,,,,
C[C@@H]1NC(=O)[C@@](C)(Cc2ccccc2)NC(=O)[C@H](CCCCCSSc2ccccn2)NC(=O)[C@H]2CCCN2C1=O,2.4,25600 nM,7.15,7.15,6.77
C[C@@H]1NC(=O)C(C)(C)NC(=O)[C@H](CCCCCSSc2ccccn2)NC(=O)[C@H]2CCCN2C1=O,1.8,750 nM,7.37,8.28,8.03
C[C@@H]1NC(=O)[C@@]2(CCc3ccccc32)NC(=O)[C@H](CCCCCSSc2ccccn2)NC(=O)[C@H]2CCCN2C1=O,1.1,55 nM,7.92,8.62,8.57
C[C@@H]1NC(=O)C2(Cc3ccccc3C2)NC(=O)[C@H](CCCCCSSc2ccccn2)NC(=O)[C@H]2CCCN2C1=O,1.2,140 nM,8.06,8.80,8.70
CC1(C)NC(=O)[C@H](CCCCCSSc2ccccn2)NC(=O)[C@H]2CCCN2C(=O)[C@H](Cc2ccccc2)NC1=O (cyclo([Aib]F[dP][Ahp(7-SS(2-pyridyl))])),2.1,45 nM,7.40,8.74,8.41
C[C@@H]1NC(=O)[C@](C)(Cc2ccccc2)NC(=O)[C@H](CCCCCSSc2ccccn2)NC(=O)[C@H]2CCCN2C1=O,1.6,550 nM,7.25,8.66,8.43
CC1(C)NC(=O)[C@H](CCCCCSSc2ccccn2)NC(=O)[C@H]2CCCN2C(=O)[C@H](CCCc2ccccc2)NC1=O,1.9,110 nM,7.37,8.57,8.28
C[C@@H]1NC(=O)C(C)(C)NC(=O)[C@H](CCCCCSSc2ccccn2)NC(=O)[C@H]2Cc3ccccc3CN2C1=O [listing 1 of 2 here],,,7.54,8.38,8.33
CC1(C)NC(=O)[C@H](CCCCCSSc2ccccn2)NC(=O)[C@H]2CCCN2C(=O)[C@H](c2ccccc2)NC1=O,1.5,7400 nM,7.07,7.25,7.06
C[C@@H]1NC(=O)C(C)(C)NC(=O)[C@H](CCCCCSSc2ccccn2)NC(=O)[C@H]2Cc3ccccc3CN2C1=O [listing 2 of 2 here],,200 nM,,,
CC1(C)NC(=O)[C@H](CCCCCSSc2ccccn2)NC(=O)[C@H]2CCCN2C(=O)[C@H](COCc2ccccc2)NC1=O,2,72 nM,7.62,8.80,8.49
C[C@@H]1NC(=O)[C@]2(CCc3ccccc32)NC(=O)[C@H](CCCCCSSc2ccccn2)NC(=O)[C@H]2CCCN2C1=O,1.4,2000 nM,7.48,7.60,7.44
CC1(C)NC(=O)[C@H](CCCCCSSc2ccccn2)NC(=O)[C@H]2CCCN2C(=O)[C@H](CO)NC1=O,1.6,580 nM,7.59,8.40,8.19
CC1(C)NC(=O)[C@H](CCCCCSSc2ccccn2)NC(=O)[C@H]2CCCN2C(=O)[C@H](CCc2ccccc2)NC1=O,1.9,320 nM,7.44,8.49,8.21
